Bioassay records from PubChem.
Arrestin-AP2 inh: inhibitors of beta-arrestin/AP2 binding, primary screen, biochemical, GPCR trafficking, flow cytometry. beta-arrestin 1 C-terminal peptide binding to AP2 beta2-adaptin appendage (human). FITC-arrestin peptide / GST-AP2 beads; AP2 beta2 appendage carries R879A mutation. inhibition, % at 10 µM. 0.31% of 340,000 active;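 active = inhibition above a set limit, near 3 SD of compounds lacking own fluorescence, cut at about 54% in these data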;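 also: plate controls were DMSO wells for no effect and 5 µM unlabelled arrestin peptide for full effect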
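system = GST-tagged AP2 beta2-adaptin appendage (R879A) on 4 µm glutathione beads | reagent = FITC-labelled arrestin peptide probe, 50 nM final | schedule = compound with beads 12 min RT, then probe 1 h RT | signal = HyperCyt-sampled flow cytometry, FL1 channel, ex 488/em 535 nm | read-out = percent response from loss of bead-bound FITC fluorescence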
PLC-gamma1 inh: PLC-gamma1 enzyme inhibitors, primary screen, biochemical, fluorescence, purified enzyme; inhibition, % at 12.2 µM; fluorogenic substrate; 0.84% of 370,000 active
PLC-beta3 inh: human PLC-beta3 inhibitors, primary screen, biochemical, fluorescence | Purified PLC-beta3, fluorogenic substrate | inhibition, % at 12.2 µM | 0.18% of 370,000 active | AID 720704, 2013; in the data active = inhibition above about 11%;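 also: 0% = median of compound wells on plate and 100% = full blocker control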
HGIII-sPLA2 inh: human group III sPLA2 inhibitors, primary screen, biochemical, QFRET, BODIPY PC-A2 liposome substrate. Group 3 secretory phospholipase A2 (Homo sapiens), Q9NZ20. QFRET BODIPY PC-A2 liposome hydrolysis, fluorescence. inhibition, % at 12.2 µM. 0.56% of 370,000 active;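 active = inhibition above mean plus 3 SD of compounds lying within the high and low control bounds, cut at about 19% in these data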;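 also: 0% = median of test compound wells and 100% = no enzyme DMSO wells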
proCasp3 act: activators of human procaspase-3 D3A mutant, primary screen, biochemical, absorbance, PC-3 D3A mutant, single concentration. activation, % at 8.5 µM. recombinant procaspase-3 D3A, Ac-DEVD-pNA absorbance 405 nm. 0.11% of 330,000 active;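 active = activation above the mean of all tested compounds plus 3 SD, cut at about 21% in these data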;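 also: 0% = DMSO alone and 100% = DMSO wells spiked with extra 5 µM PC-3 D3A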
Target sequence (P42574 whole entry D9A/D28A/D175A): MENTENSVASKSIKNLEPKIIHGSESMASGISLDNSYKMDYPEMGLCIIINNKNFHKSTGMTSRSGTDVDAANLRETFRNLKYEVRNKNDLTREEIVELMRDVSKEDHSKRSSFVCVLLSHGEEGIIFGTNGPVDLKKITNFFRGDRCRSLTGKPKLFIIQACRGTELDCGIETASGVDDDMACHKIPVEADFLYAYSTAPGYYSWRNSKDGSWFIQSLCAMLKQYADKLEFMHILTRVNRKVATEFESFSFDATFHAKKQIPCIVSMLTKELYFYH
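Test system: Procaspase-3 D3A mutant, all three cleavage aspartates alanine | Dosing: Single dose, 8.5 µM nominal compound, 0.8% DMSO | Schedule: 1 h preincubation, 2 h reaction | Technique: 405 nm absorbance of p-nitroaniline, reads at 0 and 120 min | Repeats: One well per compound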
procasp7 counter: procaspase-7 activators, primary screen, counter-screen for procaspase-3 activator project, biochemical, absorbance, HTS, human; 0.093% of 330,000 active; activation, % at 8.5 µM; Caspase-7 (Homo sapiens), P55210; recombinant procaspase-7, Ac-DEVD-pNA absorbance 405 nm; D23A/D198A/D206A triple mutant, cannot self-cleave; scale: DMSO 0, 5 µM enzyme 100;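 active = percent activation above the screen-wide mean plus 3 SD, cut at about 25% in these data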
Target sequence (P55210 whole entry D23A/D198A/D206A): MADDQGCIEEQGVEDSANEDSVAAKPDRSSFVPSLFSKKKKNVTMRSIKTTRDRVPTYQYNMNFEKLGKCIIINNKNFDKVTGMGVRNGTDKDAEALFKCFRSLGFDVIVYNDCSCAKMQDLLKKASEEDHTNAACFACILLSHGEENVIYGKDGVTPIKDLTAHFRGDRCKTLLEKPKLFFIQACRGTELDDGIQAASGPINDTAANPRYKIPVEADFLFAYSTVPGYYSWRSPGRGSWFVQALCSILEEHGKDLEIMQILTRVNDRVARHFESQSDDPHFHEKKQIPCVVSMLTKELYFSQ
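signal = Epi-absorbance of released pNA at 405 nm, two timepoints | assay system = Uncleavable procaspase-7 mutant enzyme | reagent = Ac-DEVD-pNA substrate, 400 µM as added | times = 1 h enzyme–compound preincubation and 2 h substrate reaction, both 25 °C | benchmarks = low DMSO alone, high DMSO plus 5 µM PC-7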
PLCgamma1 ctr: PLC-gamma1 enzyme inhibitors, counter-screen for PLC-beta3 inhibitor project, biochemical, fluorescence; shares compounds with PLC-gamma1 inh; purified PLC-gamma1, fluorogenic substrate; inhibition, % at 12.3 µM; 3.1% of 3,300 active; AID 743258, 2014
PLCbeta3 conf: PLC-beta3 inhibitor confirmation, biochemical, fluorescence, purified enzyme. shares compounds with PLC-gamma1 inh. fluorogenic substrate fluorescence. inhibition, % at 12.3 µM. 1% of 3,300 active; in the data active = inhibition above about 11%
The depositor's hits bear a star; . = no result shown. Most compounds without a hit are left out; they make up all but 1.9% or so of the library. Rule as the data show it, unless noted: active = inhibition above about 9.5%; inactive = the rest.

SMILES	Arrestin-AP2 inh	PLC-gamma1 inh	PLC-beta3 inh	HGIII-sPLA2 inh	proCasp3 act	procasp7 counter	PLCgamma1 ctr	PLCbeta3 conf
O=C1NC[C@@H](CCCCN2C[C@H](Cc3ccc(O)cc3)N(CCc3ccccc3)C(=O)C2=O)N(CCC2CCCCC2)C1=O	.	-1.0	2.5	-22.6	.	.	.	.
CC(C)(C=O)Cc1cc(C(C)(C)C)c(O)c(C(C)(C)C)c1	10.0	-2.4	0.1	5.5	4.0	7.0	.	.
O=C(OCc1ccccc1)[C@H](Cc1ccccc1)NC(=O)[C@@H]1CC=C[C@@H]2CCN(CCc3ccccc3)C(=O)[C@@H]21	.	1.6	1.0	-11.7	.	.	.	.
O=C(CCSc1ccc(Cl)cc1)N1CCN(S(=O)(=O)c2ccccc2)CC1	-5.4	3.6	-2.2	-15.4	5.7	-8.9	.	.
CC(=O)N1CCc2cc(S(=O)(=O)NC(C(=O)Nc3ccc4c(c3)OCCO4)C(C)C)ccc21 (stereo not given)	5.3	10.8*	2.9	10.9	-7.7	-4.6	2.5	5.4
Cc1ccc(S(=O)(=O)NCC(c2ccco2)N2CCc3ccccc32)cc1 (stereo not given)	3.1	-3.3	-6.8	-13.0	5.7	4.5	.	.
COc1nc(N)c(S(=O)(=O)c2ccc(C)cc2)cc1C#N	8.4	-13.4	-18.0	-7.0	11.1	4.5	.	.
CCCCC1OC(CCc2ccccc2)CC2=C1C(=O)OC(C)(C)O2 (stereo not given)	.	0.2	0.5	2.3	.	.	.	.
CCN(CC)C(=O)N1CCc2ccccc2C1CN1C(=O)c2ccccc2C1=O (stereo not given)	34.2	0.2	-2.7	-6.2	-1.3	6.8	.	.
COC(=O)[C@H](C(C)C)N(CCc1cn(Cc2ccc(C)cc2)nn1)S(=O)(=O)c1ccccc1Br	.	4.3	0.0	-31.9	.	.	.	.
COc1ccc(C(=O)Nc2nnc(C)s2)cc1S(=O)(=O)N1CCOCC1	-10.2	11.9*	-8.0	16.6	0.8	-6.1	-8.1	-3.5
Cn1nccc1C(=O)N/N=C/c1c(O)ccc2ccccc12	0.0	-80.6	-138.0	15.9	-5.5	-47.5	.	.
Cc1occc1C(=O)NCc1ccc2c(c1)OCO2	14.0	10.6*	4.4	-2.4	-3.3	-13.4	-7.1	-0.8
CC(CCN1CCC(C(O)(c2ccccc2)c2ccccc2)CC1)Oc1cc(F)cc(C#N)c1 (stereo not given)	.	11.5*	3.6	-7.6	.	.	8.3	3.3
Cc1ccc(-n2nnnc2SCC(=O)c2c(N)n(CC(C)C)c(=O)n(C)c2=O)cc1	10.0	10.8*	2.8	9.6	11.1	-0.9	-4.6	0.6
O=C(NC1CCCC1)C(c1ccccc1)n1c(CSCCOc2ccccc2)nc2ccccc21 (stereo not given)	.	2.0	-2.1	-10.5	.	.	.	.
COc1cc(OC)c(OC)cc1/C=C1\Oc2cc(OCC(=O)N3Cc4ccccc4C[C@H]3C(=O)O)ccc2C1=O	3.4	.	.	.	0.2	-16.6	.	.
O=C(NCCCO)Nc1ccc2nc(-c3ccco3)c(-c3ccco3)nc2c1	.	.	.	.	-15.5	-15.4	.	.
CCCCn1c(SCc2nc(N)nc(Nc3ccccc3C)n2)nc2ccccc2c1=O	20.5	-1.0	1.3	-15.6	-0.8	3.0	.	.
O=C(OCC#CCSc1nnc(-c2ccccc2F)o1)c1ccc(F)cc1	.	-1.9	-0.2	-10.6	.	.	.	.
CCOC(=O)N1CCN(C(=O)C[C@H]2C(=O)N(Cc3ccc(OC)cc3)C3=CCCC[C@@]32C(=O)OCC)CC1	.	11.2*	2.1	3.5	.	.	-7.3	-2.1
Cc1ccc(C(=O)COC(=O)c2c(C)cc(=O)oc2C)cc1[N+](=O)[O-]	5.0	6.6	11.9*	-26.7	-7.9	-5.7	-5.2	-2.3
CC(C)(C)NC(=O)N1CCC(CO)(Cc2ccccc2Cl)CC1	-6.7	4.1	-2.7	1.2	5.3	4.5	.	.
O=C(c1cnc(-c2ccccc2)s1)c1ccc(Cl)cc1Cl	7.1	9.7*	1.7	-2.2	0.2	-0.7	-2.2	-1.9
Cc1ccc2c(CN3CC(C)CC(C)C3)cc(=O)oc2c1C (stereo not given)	4.0	11.1*	5.0	9.2	-3.5	11.4	-8.0	-6.9
SMILES	Arrestin-AP2 inh	PLC-gamma1 inh	PLC-beta3 inh	HGIII-sPLA2 inh	proCasp3 act	procasp7 counter	PLCgamma1 ctr	PLCbeta3 conf
COCC(C)n1c(SCc2nc(N)nc(Nc3ccccc3C)n2)nc2ccccc2c1=O (stereo not given)	-8.0	11.4*	-2.1	-6.1	0.1	3.8	-6.7	-2.3
COc1ccc(S(=O)(=O)NCC(c2ccco2)N2CCc3ccccc32)cc1 (stereo not given)	2.5	10.7*	2.5	-13.0	-0.7	-8.1	-2.7	0.0
O=C(/C=C/c1cccc([N+](=O)[O-])c1)N1CC[C@@]2(O)CCCC[C@H]2C1	-2.3	10.5*	1.9	4.1	-3.2	-1.4	0.5	-2.3
O=C(Cn1cnc2sc(-c3ccccc3)cc2c1=O)NCc1ccccc1	-3.8	9.5*	3.8	5.5	8.9	-7.6	-37.0	-84.1
COC(=O)[C@]12C[C@H](CC(=O)N3CCCC3)C(=O)N(Cc3cccc4ccccc34)C1=C[C@H](C(C)C)O[C@@H]2C1CC1	.	1.2	2.4	-2.7	.	.	.	.
COC(=O)C1=NN(C(=O)c2ccccc2)C(C)(O)C1 (stereo not given)	-0.4	4.4	5.3	-0.2	2.2	10.0	.	.
CNC(=O)CN1C(=O)CSc2ncccc21	16.5	3.7	14.1*	10.1	-1.9	3.2	1.7	1.8
COc1ccccc1NC(=O)NNC(=O)c1ccc2ccccc2c1	-6.3	0.2	-6.8	-3.2	.	.	.	.
Cc1cccc2cc(CN(Cc3ccco3)C(=O)Nc3cccc(C#N)c3)c(Cl)nc12	-4.2	10.7*	7.0	-23.3	-0.4	2.6	-4.7	-0.6
CC(C)(C)OC(=O)CNC(=O)c1[nH]cnc1C(=O)Nc1ccc(CNC(=O)OC(C)(C)C)cc1	2.7	7.4	12.6*	-4.5	-2.4	1.9	-0.8	-2.1
CCN(C)C(=O)CNc1nnnn1-c1ccccc1	.	-0.1	1.1	-0.5	.	.	.	.
